The values below come from article PMC3844559 (Journal of medicinal chemistry, 2013).

One data set relates to rabbit models. The conditions noted are these: cited from earlier work.
For data set [1], the system named is murine models of immunization. Particulars: cited from earlier work.
The test system of data set [2] is ex vivo human blood models. The conditions noted are these: cited from earlier work.
The next data set concerns the target human TLR2 (Homo sapiens, UniProt O60603). The data set is described as follows: human TLR2-specific NF-κB reporter gene assay. The format is cell-based. The conditions noted are these: for EC50: hTLR2-Agonistic Activity (EC50 in nM), human TLR2-specific reporter gene assay; for hTLR2-specific agonistic activity: reporter gene assays.
The nature of the next data set: aqueous solubility. The format is physicochemical. The conditions noted are these: water.
Another data set relates to patients. Particulars: cited from earlier work.
The subject of another data set is human PBMCs. Kind of data set: 41-plex chemokine/cytokine immunoassay in hPBMC. The format is cell-based. The conditions noted are these: 12 h, 41-plex immunoassay. In outline:
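Fresh human PBMCs were isolated on Ficoll-Hypaque gradients from venipuncture blood. Cells were plated at 10⁵ per well, stimulated 12 h with graded concentrations of test compound, with LPS as reference. Supernatants were collected by centrifugation and assayed in duplicate for 41 cytokines/chemokines by magnetic bead multiplex; intra-assay CV was 4–8%. Data are means of duplicates from a representative experiment.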

A further data set relates to rabbits. Kind of data set: safety evaluation in rabbits. The format is in vivo, rabbit. The method in brief: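 Rabbits (n=3 per group) received test compound 100 μg/dose, LPS 1 μg/dose (positive control) or saline vehicle. Doses were in sterile saline without excipients, 0.5 mL, as an i.v. bolus into the marginal ear vein. Blood was drawn from the contralateral ear at 0, 2 and 6 h for total/differential leukocytes, band forms, hemoglobin and MCH. Core temperature was logged by rectal thermistor probe.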

A short description of data set [3]: stability of aqueous stocks / accelerated stability testing. The conditions noted are these: for stability of aqueous stocks: aqueous stocks on storage. The format is physicochemical.
The test system of data set [4] is human PBMCs or human whole blood. The data set is described as follows: proinflammatory cytokine induction, 5-plex cytometric bead assays. Particulars: 5-plex cytometric bead assays (data not shown). The format is cell-based.
Data set [5] concerns granulocytes and monocytes in human whole blood. Kind of data set: CD11b upregulation by flow cytometry in whole human blood. The format is cell-based. The conditions noted are these: 1 h. In outline:
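Heparin-anticoagulated whole blood from healthy volunteers was added to serial dilutions of test compound, with reference compounds and fRPMI negative controls, then held 1 h at 37 °C. Cells were stained with CD11b-PE/CD14-APC for 30 min at 4 °C in the dark, then lysed/fixed and washed twice in saline. 100,000 gated events were acquired. Granulocytes were gated by forward/side scatter, monocytes by CD14.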

Where [6] appears, read: single i.v. bolus, 38 100 μg, LPS 1 μg.

No end group written: not given here. *: point of attachment. X1 = S‑(2,3-bis(palmitoyloxy)-(2R)-propyl)‑R‑cysteinyl, CCCCCCCCCCCCCCCC(=O)OC[C@H](CSC[C@H](N)C(=O)*)OC(=O)CCCCCCCCCCCCCCC

Sequence of human TLR2 (O60603 21-784): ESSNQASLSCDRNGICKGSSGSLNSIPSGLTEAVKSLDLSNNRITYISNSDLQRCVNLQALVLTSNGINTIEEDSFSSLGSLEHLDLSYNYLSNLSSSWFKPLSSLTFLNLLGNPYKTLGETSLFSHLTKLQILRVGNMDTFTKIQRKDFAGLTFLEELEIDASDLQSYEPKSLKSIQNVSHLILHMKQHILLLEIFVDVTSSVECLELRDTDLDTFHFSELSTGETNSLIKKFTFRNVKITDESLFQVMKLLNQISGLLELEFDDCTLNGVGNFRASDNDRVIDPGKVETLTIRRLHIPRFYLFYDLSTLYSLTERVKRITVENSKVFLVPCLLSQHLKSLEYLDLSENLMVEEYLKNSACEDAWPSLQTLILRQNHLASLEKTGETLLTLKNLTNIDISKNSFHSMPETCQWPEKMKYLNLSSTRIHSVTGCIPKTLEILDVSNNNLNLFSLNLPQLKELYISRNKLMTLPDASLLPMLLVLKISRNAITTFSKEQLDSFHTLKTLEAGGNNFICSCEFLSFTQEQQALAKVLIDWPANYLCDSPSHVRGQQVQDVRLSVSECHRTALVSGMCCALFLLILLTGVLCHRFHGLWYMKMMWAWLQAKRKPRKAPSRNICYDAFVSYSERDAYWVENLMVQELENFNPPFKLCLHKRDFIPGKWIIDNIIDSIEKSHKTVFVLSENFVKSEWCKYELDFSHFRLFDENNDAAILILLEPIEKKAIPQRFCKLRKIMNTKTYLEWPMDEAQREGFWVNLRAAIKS

In the case of `CCCCCCCCCCCCCCCC(=O)OCC(CSC[C@H](N)C(=O)N[C@@H](CO)C(=O)O)OC(=O)CCCCCCCCCCCCCCC` (mixture of isomers) [Compound 2, S-[2,3-bis(palmitoyloxy)-(2RS)-propyl]-R-cysteinyl-S-serine], in the data set with rabbit models, the “local reactogenicity and pyrogenicity” value is recorded as “devoid of”. Besides, in data set [1], the adjuvanticity result is “potently adjuvantic”. In addition, the “levels of proinflammatory mediators such as TNF-α, IL-1β and IL-18” value in data set [2] (earlier findings) was “virtually undetectable levels”. The “pro-inflammatory activity (TNF-α, IL-1β, IL-6, IL-8 production)” value in [2] (ex vivo human blood models) was “devoid of any detectable pro-inflammatory activity”.

`CCCCCCCCCCCCCCCC(=O)OCCSC[C@H](NC(C)=O)C(=O)N[C@@H](COS(=O)(=O)O)C(=O)OC` [Compound 13, 2-(((R)-2-Acetamido-3-(((S)-1-methoxy-1-oxo-3-(sulfooxy)propan-2-yl)amino)-3-oxopropyl)thio)ethyl palmitate]: at human TLR2, the EC50 is 5.84 nM and the “hTLR2-specific agonistic activity” value was “retained hTLR2-specific agonistic activity”. Besides, the “aqueous solubility” value in “aqueous solubility” is recorded as “highly water soluble”.

Turning to `CCCCCCCCCCCCCCCC(=O)OCCSC[C@H](NC(C)=O)C(=O)N[C@@H](COC(=O)c1cccnc1)C(=O)OC` [Compound 15, (S)-2-((R)-2-Acetamido-3-((2-(palmitoyloxy)ethyl)thio)propanamido)-3-methoxy-3-oxopropyl nicotinate], on human TLR2, the EC50 was determined as 0.75 nM and the “hTLR2-specific agonistic activity” value was “retained hTLR2-specific agonistic activity”.

As to `CCCCCCCCCCCCCCCC(=O)NCCSC[C@H](NC(C)=O)C(=O)N[C@@H](CO)C(=O)OC` [Compound 22, (S)-Methyl 2-((R)-2-acetamido-3-((2-palmitamidoethyl)thio)propanamido)-3-hydroxypropanoate], at human TLR2, the 50% effective concentration (EC50) amounted to 12.8 nM. This counts as double-digit nanomolar.

Take “S-[2,3-bis(palmitoyloxy)-(2R)-propyl]-R-cysteinyl-GNNDESNISFKEK (X1-GNNDESNISFKEK) [Compound 1]”: in the data set on patients (ten patients with pancreas carcinomas, 20–30 μg injected during surgery), the “well tolerated dose, intra-tumoral injection” value is on record as “up to 20 μg”. In addition, the “systemic side effects, intra-tumoral injection” value in the data set with patients (ten patients with pancreas carcinomas, 20–30 μg) was “no systemic side effects were noted”. The “systemic side effects, application on punch biopsy skin lesions” value in the data set on patients (twelve patients, 0.125–1.0 μg) was “other than transient and self-limited erythema, no systemic side effects were noted”.

As to `CCCCCCCCCCCCCCCCOC(=O)NCCSC[C@H](NC(C)=O)C(=O)N[C@@H](CO)C(=O)NCCCN(C)C` [Compound 38, Hexadecyl ((8S,11R)-11-acetamido-8-(hydroxymethyl)-2-methyl-7,10-dioxo-13-thia-2,6,9-triazapentadecan-15-yl)carbamate], the “chemokine induction (MCP-1, MCP-3, MDC, IL-8)” value in the data set on human PBMCs was “prominent biphasic induction”. At human TLR2, this compound returned a concentration giving a half-maximal response (EC50) of 0.25 nM. Also, in the data set on rabbits (setting [6]), the “pyrogenicity (febrile response, core temperature)” value is “did not induce any such effects”; the “total leukocyte and lymphocyte counts in peripheral blood” value is “did not induce any such effects”. The “observable adverse effects, dose-escalation study” value with rabbits (up to 100 μg/animal, intramuscular or intravenous bolus) is given as “did not result in any observable adverse effects”. Also, the “chemical stability under accelerated stability testing conditions” value in data set [3] (accelerated stability testing) is listed as “retained excellent chemical stability”. In addition, the proinflammatory cytokine signatures result in data set [4] was “could not detect any significant proinflammatory cytokine signatures”. Also, the solubility in “aqueous solubility” was more than 10000 µg/mL. Besides, in data set [5] (CD14+ gated), the “CD11b upregulation in monocytes” value is given as “strong monocytic CD11b upregulation”. For the same compound, the “CD11b upregulation in neutrophils (granulocytes)” value in [5] (relative to 2) is listed as “upregulated CD11b very potently”.

`CCCCCCCCCCCCCCCCn1cc(CCSC[C@H](NC(C)=O)C(=O)N[C@@H](CO)C(=O)OC)nn1` [Compound 27, (S)-Methyl 2-((R)-2-acetamido-3-((2-(1-hexadecyl-1H-1,2,3-triazol-4-yl)ethyl)thio)propanamido)-3-hydroxypropanoate] came in with a half-maximal effective concentration (EC50) at human TLR2 of 1020 nM. That is a single-digit micromolar value.

For `CCCCCCCCCCCCCCCC(=O)OCCSC[C@H](NC(C)=O)C(=O)N[C@@H](COC(=O)CCC(=O)O)C(=O)OC` [Compound 14, (7S,10R)-10-Acetamido-7-(methoxycarbonyl)-4,9,16-trioxo-5,15-dioxa-12-thia-8-azahentriacontan-1-oic acid], at human TLR2, the EC50 is 0.65 nM and the “hTLR2-specific agonistic activity” value is given as “retained hTLR2-specific agonistic activity”. Also, in “aqueous solubility”, the “aqueous solubility” value is reported as “highly water soluble”.

For `CCCCCCCCCCCCCCCC(=O)OCCSC[C@H](NC(C)=O)C(=O)N[C@@H](COC(=O)[C@@H](N)CCCCN)C(=O)OC` [Compound 12, 2-(((R)-2-Acetamido-3-(((S)-3-(((S)-2,6-diaminohexanoyl)oxy)-1-methoxy-1-oxopropan-2-yl)amino)-3-oxopropyl)thio)ethyl palmitate], at human TLR2, it took 1.5 nM to reach a half-maximal effect (EC50) and the “hTLR2-specific agonistic activity” value is recorded as “retained hTLR2-specific agonistic activity”. For the same compound, the “stability of aqueous stocks” value in [3] is listed as “found to be unstable”. Moreover, the “aqueous solubility” value in “aqueous solubility” was “highly water soluble”.

Turning to `CCCCCCCCCCCCCCCC(=O)OCCSC[C@H](NC(C)=O)C(=O)N[C@@H](CCCCN)C(=O)OC` [Compound 10, 2-(((R)-2-Acetamido-3-(((S)-6-amino-1-methoxy-1-oxohexan-2-yl)amino)-3-oxopropyl)thio)ethyl palmitate], on human TLR2, the EC50 was 1.5 nM. Further, the “stability of aqueous stocks” value in [3] is reported as “significant loss of activity of aqueous stocks in less than a week”. Besides, the “aqueous solubility” value in “aqueous solubility” is listed as “highly water soluble”.

In turn, `CCCCCCCCCCCCCCCCOC(=O)NCCSC[C@H](NC(C)=O)C(=O)N[C@@H](CO)C(=O)OC` [Compound 34, (2S,5R)-Methyl 5-acetamido-2-(hydroxymethyl)-4,11-dioxo-12-oxa-7-thia-3,10-diazaoctacosan-1-oate] showed a half-maximal effective concentration (EC50) on human TLR2 of 0.065 nM.

In turn, `CCCCCCCCCCCCCc1cn(CCSC[C@H](NC(C)=O)C(=O)N[C@@H](CO)C(=O)OC)nn1` [Compound 24, (S)-Methyl 2-((R)-2-acetamido-3-((2-(4-tridecyl-1H-1,2,3-triazol-1-yl)ethyl)thio)propanamido)-3-hydroxypropanoate] gave an EC50 on human TLR2 of 290 nM. Against the preceding compound, the EC50 is about 4500-fold higher.
